{"source": "ChEMBL document CHEMBL1151419", "about": "“Antimicrobial effect of halocidin-derived peptide in a mouse model of Listeria infection” (Antimicrob Agents Chemother, 2007)", "key": {"Listeria monocytogenes [1]": {"test_system": "Listeria monocytogenes", "test": "Antibacterial activity against Listeria monocytogenes ATCC 19111 in assay tube containing mixture of erythrocyte/Listeria monocytogenes cells assessed as logarithmic reduction in CFU after 30 mins", "format": "functional", "in_short": "(§1)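 Washed mid-log L. monocytogenes (final 1 x 10^5 CFU/ml) was mixed with human blood cells (final 5 x 10^8 cells/ml) and peptide (final 40 µg/ml) in PBS at 37°C. A peptide-free control was included. At 10, 20 and 30 min, aliquots were plated on TSA and colonies counted after overnight growth. Blood cells were counted by hemocytometer under light microscopy.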"}, "Listeria monocytogenes [2]": {"test_system": "Listeria monocytogenes", "test": "Antimicrobial activity against Listeria monocytogenes ATCC 19111 infected in BALB/c mouse assessed as survival of mouse at 4 mg/kg, iv administered 2 hrs after bacterial challenge measured after 4 days", "format": "functional, organism-based", "design": "dose 4 mg/kg", "in_short": "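Mice (n = 10) were infected by tail vein with 2 x 10^5 L. monocytogenes, grown 18 h at 37°C in brain heart infusion broth. A single i.v. dose of 4 mg/kg in 100 µl PBS was given 2 h after infection; PBS-treated infected mice served as vehicle control. Surviving mice were counted daily for 15 days.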"}, "[3]": {"test": "Toxicity against human erythrocytes in assay tube containing mixture of erythrocytes/Listeria monocytogenes cells at 40 ug/ml after 30 mins", "format": "cell-based", "settings": "erythrocyte, 0.5 h", "in_short": "as §1"}, "Staphylococcus aureus [4]": {"test_system": "Staphylococcus aureus", "test": "Antimicrobial activity against methicillin-resistant Staphylococcus aureus CCARM 3695 treated with sample containing 25 to 200 ug/ml drug incubated with PBS containing 50% normal human serum for 10 mins measured after 3 hrs by radial diffusion assay", "format": "functional, organism-based", "in_short": "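Normal human serum from three donors, heat-treated 30 min at 56°C. Peptide at 25–200 µg/ml in PBS with 50% serum, held 10 min at 37°C; 5 µl placed in 3-mm wells. Underlay: 1% agarose, 9 mM phosphate, 1 mM citrate, 0.3 mg/ml TSB, pH 7.4, with 4 x 10^6 CFU/ml mid-log MRSA. After 3 h at 37°C, overlaid (1% agarose, 6% TSB), incubated overnight. Clear zones in units (1 mm = 10 units); triplicate means.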"}, "Listeria monocytogenes [5]": {"test_system": "Listeria monocytogenes", "test": "Antimicrobial activity against Listeria monocytogenes ATCC 19111 infected in BALB/c mouse at 4 mg/kg, iv in presence of increasing concentration of PGN", "format": "functional, organism-based", "design": "dose 4 mg/kg"}, "Enterococcus faecium": {"test_system": "Enterococcus faecium", "test": "Antimicrobial activity against vancomycin-resistant Enterococcus faecium CCARM 5029 after 18 hrs by broth microdilution assay in presence of 150 mM NaCl", "format": "functional", "settings": "CCARM 5029, 18 h", "in_short": "(§2)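 Same broth microdilution, but the medium was Mueller-Hinton broth supplemented with 150 mM NaCl. Inoculum 2 x 10^5 CFU/ml final. Peptide twofold series in 0.01% acetic acid (stocks 640 to 10 µg/ml). After 18 h at 37°C, MIC read as the lowest concentration with no visible growth.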"}, "[6]": {"test": "Toxicity in human erythrocytes assessed as hemolysis at 25 ug/ml relative to Triton X-100", "format": "cell-based, Erythrocyte", "settings": "read-out: Activity", "in_short": "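Peptide (20 µl) was mixed with 180 µl of a 2.5% (vol/vol) human RBC suspension in PBS and incubated 30 min at 37°C. PBS was added and samples centrifuged 3 min at 10,000 x g; supernatant A540 was read. Hemolysis was expressed relative to a peptide-free PBS blank and 1% Triton X-100 as 100%.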"}, "Listeria monocytogenes [7]": {"test_system": "Listeria monocytogenes", "test": "Antimicrobial activity against Listeria monocytogenes ATCC 19111 infected in BALB/c mouse at 4 mg/kg, iv in presence of increasing concentration of pustulan", "format": "functional, organism-based", "design": "dose 4 mg/kg"}, "Staphylococcus aureus [8]": {"test_system": "Staphylococcus aureus", "test": "Antimicrobial activity against methicillin-resistant Staphylococcus aureus CCARM 3695 after 18 hrs by broth microdilution assay in presence of 150 mM NaCl", "format": "functional", "settings": "CCARM 3695, 18 h", "in_short": "as §2"}, "[9]": {"test": "Stability in human serum assessed as half life at 1 mg/ml", "format": "ADME, cell-free"}}, "note": "Activity calls are given as the source filed them. The calls are words filed in the database; no cut-off is given here. Bridge positions count the residues as written; N and C are the ends. Peptide text beside a SMILES is read from it. I, II: the chains in the order shown."}
{"smiles": "CC(C)C[C@H](NC(=O)CNC(=O)[C@H](Cc1cnc[nH]1)NC(=O)[C@H](Cc1cnc[nH]1)NC(=O)[C@H](CC(C)C)NC(=O)[C@H](CC(C)C)NC(=O)[C@H](C)N)C(=O)N[C@@H](CC(N)=O)C(=O)N[C@@H](CSSC[C@H](NC(=O)[C@H](CC(N)=O)NC(=O)[C@H](CC(C)C)NC(=O)CNC(=O)[C@H](Cc1cnc[nH]1)NC(=O)[C@H](Cc1cnc[nH]1)NC(=O)[C@H](CC(C)C)NC(=O)[C@H](CC(C)C)NC(=O)[C@H](C)NC(=O)[C@H](CC(N)=O)NC(=O)[C@H](CC(C)C)NC(=O)[C@H](Cc1c[nH]c2ccccc12)NC(=O)[C@@H](N)CCCCN)C(=O)N[C@@H](C)C(=O)N[C@@H](CCCCN)C(=O)NCC(=O)N[C@H](C(=O)N[C@@H](CC(C)C)C(=O)N[C@@H](C)C(=O)O)C(C)C)C(=O)N[C@@H](C)C(=O)N[C@@H](CCCCN)C(=O)NCC(=O)N[C@H](C(=O)N[C@@H](CC(C)C)C(=O)N[C@@H](C)C(=O)O)C(C)C", "note": "(I: H-KWLNALLHHGLNCAKGVLA-OH / II: H-ALLHHGLNCAKGVLA-OH; disulfide I:13-II:9)", "values": [{"measurement": "Activity", "setting": "Listeria monocytogenes [1]", "result": 3}, {"measurement": "Activity", "setting": "Listeria monocytogenes [2]", "result": "Active"}, {"measurement": "Activity", "setting": "[3]", "result": "Non-toxic"}, {"measurement": "Activity", "setting": "Staphylococcus aureus [4]", "result": "Active"}, {"measurement": "Activity", "setting": "Listeria monocytogenes [5]", "result": "inactive"}, {"measurement": "MIC", "setting": "Enterococcus faecium", "result": 8, "unit": "µg/mL"}, {"measurement": "hemolysis at 25 ug/ml", "setting": "[6]", "result": 2.3, "unit": "%"}, {"measurement": "Activity", "setting": "Listeria monocytogenes [7]", "result": "Active"}, {"measurement": "MIC", "setting": "Staphylococcus aureus [8]", "result": 16, "unit": "µg/mL"}, {"measurement": "half-life at 1 mg/ml", "setting": "[9]", "result": 6, "unit": "h"}]}
